SR-BI DiI inh = blocks mouse SR-BI lipid uptake from DiI-HDL; AID 488896; 320,000 compounds, 0.96% hits; inhibition, % at 12.5 µM; Q61009; ldlA[mSR-BI] CHO cells, DiI-HDL uptake fluorescence, 3 h;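 active = mean replicate inhibition of at least 70% and a set share of replicates each scoring 70 or more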
HIF activator = HIF pathway transcriptional activation | U2OS HRE-luciferase reporter, luminescence; normalized: DMSO 0%, desferrioxamine 100% | activation, % at 7.5 µM (by protocol) | AID 1910 | 300,000 compounds, 0.32% hits;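 active = mean activation of at least 10% of the iron chelator positive control signal, with at least half of replicates also reaching 10%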
ABCB6 inh 2 = human ABCB6 transporter inhibition; Q9NP58; K562-ABCB6 porphyrin accumulation, flow cytometry, 1 h; stronger effect = lower value; fluorescence ratio to DMSO, % at 10 µM; 360,000 compounds, 0.19% hits; AID 602162;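 active = fluorescence ratio to DMSO below 75%, the collection mean minus 3 SD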;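 note: signal is porphyrin accumulated inside mitochondria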
SR-BI DiI-HDL act = activators of SR-BI mediated HDL lipid uptake | activation, % at 12.5 µM | CHO ldlA[mSR-BI] cells, DiI-HDL uptake fluorescence, 3 h; 100 = double the neutral-control signal | 320,000 compounds, 0.096% hits;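 active = mean replicate activation of at least 60% and every replicate at or above 60%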
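Material – SR-BI-overexpressing, LDLR-lacking CHO cells · Medium – BSA-supplemented, HEPES-buffered Ham's F12, pH 7.4 · Doses – single concentration · Times – compound with DiI-HDL co-incubation, 3 h at 37 °C · Measured by – bottom-read fluorescence, 550/595 nm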
GAA850 FXN act = activators of GAA850 frataxin (FXN) promoter. AID 540364. HEK293 lucGAA850 FXN promoter luciferase reporter, 24 h; percent of 10 µM SAHA response. 360,000 compounds, 0.56% hits. activation, % at 6 µM;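 active = activation above the average of all compounds screened plus 3 SD, cutoff fixed separately per campaign, cut at about 7.5% in these data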
AHR activator = human AHR activation; P35869; AHR-responsive luciferase reporter cells, luminescence; AID 2796; 320,000 compounds, 2.5% hits; activation, % at 5 µM; in the data active = activation above about 47%
Target sequence (P35869 whole entry, looked up): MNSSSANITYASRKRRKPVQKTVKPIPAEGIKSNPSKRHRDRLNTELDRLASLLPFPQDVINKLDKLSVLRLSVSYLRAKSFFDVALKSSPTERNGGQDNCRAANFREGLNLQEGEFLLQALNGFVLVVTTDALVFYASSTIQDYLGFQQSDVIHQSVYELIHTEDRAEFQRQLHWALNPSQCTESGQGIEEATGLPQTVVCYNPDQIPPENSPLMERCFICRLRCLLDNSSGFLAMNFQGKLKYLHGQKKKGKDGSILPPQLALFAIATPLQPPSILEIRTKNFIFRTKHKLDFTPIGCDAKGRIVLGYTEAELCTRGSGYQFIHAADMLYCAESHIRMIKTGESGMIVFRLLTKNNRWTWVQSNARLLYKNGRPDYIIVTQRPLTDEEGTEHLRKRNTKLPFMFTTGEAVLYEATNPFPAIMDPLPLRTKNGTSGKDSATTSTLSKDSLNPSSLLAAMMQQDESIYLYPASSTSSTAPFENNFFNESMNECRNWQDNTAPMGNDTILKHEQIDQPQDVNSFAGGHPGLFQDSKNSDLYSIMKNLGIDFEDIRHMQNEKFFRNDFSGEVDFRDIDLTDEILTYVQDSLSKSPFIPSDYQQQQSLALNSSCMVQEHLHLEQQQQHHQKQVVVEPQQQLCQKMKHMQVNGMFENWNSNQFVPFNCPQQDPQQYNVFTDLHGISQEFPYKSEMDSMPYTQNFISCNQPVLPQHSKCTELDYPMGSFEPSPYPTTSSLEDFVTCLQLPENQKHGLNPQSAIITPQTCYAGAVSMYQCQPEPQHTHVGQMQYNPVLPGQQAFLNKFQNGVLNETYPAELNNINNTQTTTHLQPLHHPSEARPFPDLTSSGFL
Each line names hits and unclear results; the compound was inactive in the other large screens. Hits are enriched below; roughly 3.9% of the tested compounds scored in any of these assays.

CC1CCN(S(=O)(=O)c2ccc(Oc3ccc([N+](=O)[O-])cc3)cc2)CC1	none
CC(C)NC(=O)Cn1c(SCC(=O)N2CCCCCC2)nc2ccccc21	none
O=C(c1ccc(Br)o1)N1CCN(c2ncccn2)CC1	AHR activator 58.7
O=C(NNC(=O)c1ccccc1OCc1ccccc1)c1ccccc1F	AHR activator 53.3
Cc1ccn2c(Nc3ccccc3C)c(-c3ccccn3)nc2c1	HIF activator 12 (no result: SR-BI DiI inh, SR-BI DiI-HDL act)
CNc1nc(-c2ccc3c(c2)CCN3C(=O)c2ccccc2F)cs1	none (no result: AHR activator)
O=c1c(N=Nc2ccc(O)cc2)c(-c2ccccc2)[nH]n1-c1ccc([N+](=O)[O-])cc1	SR-BI DiI inh 107.3
CCOc1ccc(-c2cc3cc(OC)c(OC)cc3c(C)n2)cc1	SR-BI DiI inh 74
COCCCNc1nc2ccccc2nc1NS(=O)(=O)c1ccc(OC)cc1	none
CC(C)OCCCNC(=O)c1c(N)n(/N=C/c2ccccn2)c2nc3ccccc3nc12	SR-BI DiI-HDL act 84
COc1ccc(Cl)cc1C(=O)NNC(=S)NC(=O)c1cc(-c2ccccc2)nc2ccccc12	none
O=C1c2ccccc2-c2onc3ccc(NCCCn4ccnc4)c1c23	AHR activator 60 (no result: SR-BI DiI inh, ABCB6 inh 2, SR-BI DiI-HDL act, GAA850 FXN act)
COc1cccc2[nH]c3c(N4CCN(Cc5ccc6c(c5)OCO6)CC4)ncnc3c12	AHR activator 73 (no result: SR-BI DiI inh, ABCB6 inh 2, SR-BI DiI-HDL act, GAA850 FXN act)
CCOC(=O)CC(=O)CSc1nc(-c2ccc3c(c2)OCO3)cc(C(F)(F)F)c1C#N	AHR activator 60
Fc1ccccc1CNc1ccc(Cl)cc1	none
CCc1nccn1S(=O)(=O)c1ccc2ccccc2c1	none
O=C(NC1CCCCC1)N1CCCC(c2nc(-c3cccs3)no2)C1 (centres undefined)	none
COCCCN(C(=O)c1ccccc1)c1nc(-c2ccc(OC)cc2)cs1	none (no result: AHR activator)
O=C1Cc2ccccc2C(c2ccc(Br)cc2)N1 (centres undefined)	none
COc1cccc(-c2cccc(-c3nc(C(=O)NCCCN4CCOCC4)cc4c3[C@H](CCO)N(S(=O)C(C)(C)C)C4)c2)c1 (some centres undefined)	none (no result: SR-BI DiI inh, HIF activator, SR-BI DiI-HDL act, GAA850 FXN act, AHR activator)
CN(C)c1c2ccccc2nc2c(F)c(F)c(F)c(F)c12	none
COc1ccc(Nc2nc3c([nH]2)c(=O)[nH]c(=O)n3C)cc1	none
O=C(NNC1=Nc2ccccc2SC1)c1ccc(Cl)cc1	none
O=C(Nc1cccc(-c2cn3ccccc3n2)c1)C1CC1	HIF activator 37.3, AHR activator 65.3
CC[n+]1c(/C=C/N(C)c2ccccc2)n(-c2ccccc2)c2ccc(-c3nc4ccccc4s3)cc21	SR-BI DiI inh 78
CNc1nnc(-c2ccc(OC)cc2)s1	none
O=C(Nc1nc2c(s1)CCCC2)c1cc(-c2ccc3c(c2)OCO3)nc2ccccc12	AHR activator 57.4 (no result: SR-BI DiI inh, ABCB6 inh 2, SR-BI DiI-HDL act, GAA850 FXN act)
O=c1c2[nH]c3ccccc3c2ncn1CCN1CCOCC1	none
N=c1oc2ccccc2cc1-c1nc(-c2ccccc2)cs1	AHR activator 59.2
O=c1[nH]c(SCc2nc3c(cnn3-c3ccccc3)c(=O)[nH]2)nc2ccccc12	none (no result: HIF activator, AHR activator)
Cc1ccc(C(=O)Nc2ccc(N3CCCC3)cc2)c(C)c1	SR-BI DiI inh 84
CCOC(=O)c1c(NC(=O)C2=C(C)NC(=S)NC2c2ccc(F)cc2)sc(C)c1C (centres undefined)	SR-BI DiI inh 70.7 (no result: HIF activator)
COc1ccc(OC)c(/C=C/c2ccnc3ccccc23)c1	none (no result: HIF activator, AHR activator)
CCOC(=O)N1CCC(N2CC34C=CC(O3)C(C(=O)Nc3ccc(C)cc3)C4C2=O)CC1 (centres undefined)	AHR activator 77
Cc1cccc(C(=O)Nc2c(C#N)c(C)c(C)n2Cc2ccccc2)c1	none
CCc1ccnc(NC(=O)NS(=O)(=O)c2ccc(C)cc2)c1	none
COc1ccc(OC)c(Nc2nc(NCc3ccco3)c3ccccc3n2)c1	AHR activator 60
FC(F)Oc1ccc(NC(=S)Nc2ccc3cn[nH]c3c2)cc1	HIF activator 9.8
COc1ccccc1-c1cnn2c(NC3CCCC3)cc(C)nc12	SR-BI DiI inh 86
O=C(NNC(=O)c1ccccc1OCc1ccc(F)cc1)c1ccccc1O	SR-BI DiI inh 124.6 (no result: AHR activator)
CC1=C(CC/C(C)=N/NC(N)=S)C(C)(C)CCC1	SR-BI DiI inh 76
COCOc1ccc(C2CC(=O)c3c(OCOC)cc(OCOC)cc3O2)cc1 (centres undefined)	none
CC(=O)C1=C(C)NC(SCC(=O)c2ccccc2)=C(C#N)C1c1ccco1 (centres undefined)	AHR activator 107 (no result: SR-BI DiI inh, ABCB6 inh 2, SR-BI DiI-HDL act, GAA850 FXN act)
Cc1cccc(-c2ccc3[nH]c4c(c3c2)CCN2C[C@H]3[C@H](C)ON(C)[C@H]3C[C@@H]42)c1	none (no result: SR-BI DiI inh, HIF activator, SR-BI DiI-HDL act, AHR activator)
O=C(Nc1ccc2c(c1)OCO2)c1ccc(Br)o1	AHR activator 129.1
NC(=S)NN=C1CCCCCCCCCC1	SR-BI DiI inh 75.8 (no result: HIF activator, AHR activator)
Cc1ccc(/C=N/n2c(C)nnc2C)cc1	none
CN(C)C(=O)CCc1ccc2c3c([nH]c2c1)[C@]1(CCC2CCCC2)[C@@H](C(=O)N2CCOCC2)C[C@H](CC(=O)NCc2cccc(C(F)(F)F)c2)C(=O)N1CC3	none (no result: HIF activator, AHR activator)
C/C(CC(=O)Nc1ccccc1C(F)(F)F)=N\NC(=O)c1cnccn1	none (no result: SR-BI DiI inh, SR-BI DiI-HDL act)
CN(C=[N+](C)C)c1cccc2c1C(=O)c1ccccc1C2=O	none
CCOC(=O)c1ccc(NC(=O)C2CCCN(c3cnccn3)C2)cc1 (centres undefined)	AHR activator 62.5
O=c1oc2ccccc2cc1-c1nc(-c2cccs2)cs1	AHR activator 62.2
O=C1[C@H]2[C@@H](c3ccc(F)cc3)N3C(=O)N(c4cccc(Br)c4)C(=O)[C@@]3(Cc3ccc(Cl)cc3)[C@H]2C(=O)N1C1CCCCC1	none
O=C(CSc1nnc(-c2ccccc2Cl)o1)N1CCOCC1	HIF activator 14 (no result: SR-BI DiI inh, SR-BI DiI-HDL act)
O=C(Nc1ccc(Cl)cc1[N+](=O)[O-])c1ccc2c(c1)OCCO2	none
O=c1oc2ccc3ccccc3c2cc1-c1nnc(-c2cccs2)o1	AHR activator 52.3
Cc1ccc(Nc2nc(N)c([N+](=O)[O-])c(NCCO)n2)cc1C	AHR activator 81
CC(=O)Oc1c(Br)cc(N(C(C)=O)S(=O)(=O)c2ccccc2)c2ccccc12	AHR activator 47.6
CC12CCC(C(=O)N(CCCN3CCN(Cc4ccccc4)CC3)C1=O)C2(C)C (centres undefined)	none (no result: HIF activator)
COc1cccc(NC(=O)c2ccc(NS(=O)(=O)c3cccs3)cc2)c1	SR-BI DiI inh 77 (no result: HIF activator, AHR activator)
COc1cccc(-n2c(C)nn(CCOc3ccccc3)c2=O)c1	none
Cc1c(C)n(C)c2ccc(C(=O)NCCCN3CCCC3)cc12	none (no result: SR-BI DiI-HDL act)
Cc1ccccc1-n1c(=O)n(Cc2ccc(C(=O)O)cc2)c(=O)c2[nH]cnc21	HIF activator 37
Cc1ccc(NC(=O)NCc2nc3ccccc3n2C)cc1	none
Cc1c(C)c2ccc(OCC(=O)N3CCN(C(=O)C4COc5ccccc5O4)CC3)cc2oc1=O (centres undefined)	SR-BI DiI inh 88
